# Data from ChEMBL document CHEMBL5058577, “EUbOPEN Chemogenomics Library 2 (Multiplex)” (2022).
# System: HEK-293T
# Test: Multiplex assay against HEK293T
# Assay type: toxicity, cell-based
# Conditions: human
# Summary of the method: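 Phenotypes for tubulin, mitochondrial mass and membrane permeability are expressed as per cents of healthy-nucleus cells. Cells were stained live at seeding with Hoechst33342, BioTracker Green Microtubule Cytoskeleton Dye, MitoTracker Red and Annexin V Alexa Fluor 680, then imaged after compound addition on a CQ1 microscope at 37°C and 5% CO2. Machine-learning gating in CellPathfinder separated Hoechst high-intensity objects from normal cells, divided normal cells by nuclear state (healthy, pyknosed, fragmented) and divided pyknosed cells into mitotic or apoptotic.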
# [1] = 12 h, 1 µM, compound concentration 1 uM, replicate 1
# [2] = 12 h, 1 µM, compound concentration 1 uM, replicate 2
# [3] = 12 h, 10 µM, compound concentration 10 uM, replicate 1
# [4] = 12 h, 10 µM, compound concentration 10 uM, replicate 2
# [5] = 24 h, 1 µM, compound concentration 1 uM, replicate 1
# [6] = 24 h, 1 µM, compound concentration 1 uM, replicate 2
# [7] = 24 h, 10 µM, compound concentration 10 uM, replicate 1
# [8] = 24 h, 10 µM, compound concentration 10 uM, replicate 2
# [9] = 48 h, 1 µM, compound concentration 1 uM, replicate 1
# [10] = 48 h, 1 µM, compound concentration 1 uM, replicate 2
# [11] = 48 h, 10 µM, compound concentration 10 uM, replicate 1
# [12] = 48 h, 10 µM, compound concentration 10 uM, replicate 2
smiles,measurement,setting,value
O=C1COc2nccc(-c3ccccc3F)c2CN1Cc1cc(C(F)(F)F)cc(C(F)(F)F)c1,Population Apoptotic (%),[1],31%
same,Population Fragmented Nuclei (%),[1],8%
same,Population Healthy Nuclei (%),[1],80%
same,Population Hoechst High Intensity Objects (%),[1],5%
same,Population Membrane Permeable-Phenotype (%),[1],0%
same,Population Mitochondria Different-Phenotype (%),[1],41%
same,Population Mitotic Cells (%),[1],68%
same,Population Normal (%),[1],94%
same,Population Pyknosed Nuclei (%),[1],10%
same,Population Tubulin-Different-Phenotype (%),[1],27%
same,Total Cell Count,[1],397
same,Population Apoptotic (%),[2],51%
same,Population Fragmented Nuclei (%),[2],4%
same,Population Healthy Nuclei (%),[2],83%
same,Population Hoechst High Intensity Objects (%),[2],10%
same,Population Mitochondria Different-Phenotype (%),[2],67%
same,Population Mitotic Cells (%),[2],48%
same,Population Normal (%),[2],89%
same,Population Pyknosed Nuclei (%),[2],11%
same,Population Tubulin-Different-Phenotype (%),[2],20%
same,Total Cell Count,[2],333
same,Population Apoptotic (%),[3],38%
same,Population Fragmented Nuclei (%),[3],10%
same,Population Healthy Nuclei (%),[3],76%
same,Population Hoechst High Intensity Objects (%),[3],9%
same,Population Membrane Permeable-Phenotype (%),[3],0%
same,Population Mitochondria Different-Phenotype (%),[3],67%
same,Population Mitotic Cells (%),[3],61%
same,Population Normal (%),[3],90%
same,Population Pyknosed Nuclei (%),[3],13%
same,Population Tubulin-Different-Phenotype (%),[3],68%
same,Total Cell Count,[3],475
same,Population Apoptotic (%),[4],57%
same,Population Fragmented Nuclei (%),[4],8%
same,Population Healthy Nuclei (%),[4],79%
same,Population Hoechst High Intensity Objects (%),[4],5%
same,Population Mitochondria Different-Phenotype (%),[4],76%
same,Population Mitotic Cells (%),[4],42%
same,Population Normal (%),[4],94%
same,Population Pyknosed Nuclei (%),[4],12%
same,Population Tubulin-Different-Phenotype (%),[4],39%
same,Total Cell Count,[4],382
same,Population Apoptotic (%),[5],21%
same,Population Fragmented Nuclei (%),[5],8%
same,Population Healthy Nuclei (%),[5],84%
same,Population Hoechst High Intensity Objects (%),[5],3%
same,Population Membrane Permeable-Phenotype (%),[5],0%
same,Population Mitochondria Different-Phenotype (%),[5],32%
same,Population Mitotic Cells (%),[5],78%
same,Population Normal (%),[5],96%
same,Population Pyknosed Nuclei (%),[5],7%
same,Population Tubulin-Different-Phenotype (%),[5],23%
same,Total Cell Count,[5],517
same,Population Apoptotic (%),[6],59%
same,Population Fragmented Nuclei (%),[6],5%
same,Population Healthy Nuclei (%),[6],87%
same,Population Hoechst High Intensity Objects (%),[6],8%
same,Population Mitochondria Different-Phenotype (%),[6],39%
same,Population Mitotic Cells (%),[6],40%
same,Population Normal (%),[6],91%
same,Population Pyknosed Nuclei (%),[6],6%
same,Population Tubulin-Different-Phenotype (%),[6],12%
same,Total Cell Count,[6],428
same,Population Apoptotic (%),[7],52%
same,Population Fragmented Nuclei (%),[7],10%
same,Population Healthy Nuclei (%),[7],76%
same,Population Hoechst High Intensity Objects (%),[7],5%
same,Population Membrane Permeable-Phenotype (%),[7],0%
same,Population Mitochondria Different-Phenotype (%),[7],71%
same,Population Mitotic Cells (%),[7],47%
same,Population Normal (%),[7],94%
same,Population Pyknosed Nuclei (%),[7],13%
same,Population Tubulin-Different-Phenotype (%),[7],68%
same,Total Cell Count,[7],520
same,Population Apoptotic (%),[8],36%
same,Population Fragmented Nuclei (%),[8],7%
same,Population Healthy Nuclei (%),[8],79%
same,Population Mitochondria Different-Phenotype (%),[8],72%
same,Population Mitotic Cells (%),[8],63%
same,Population Pyknosed Nuclei (%),[8],12%
same,Population Tubulin-Different-Phenotype (%),[8],44%
same,Total Cell Count,[8],492
same,Population Apoptotic (%),[9],27%
same,Population Fragmented Nuclei (%),[9],13%
same,Population Healthy Nuclei (%),[9],80%
same,Population Hoechst High Intensity Objects (%),[9],2%
same,Population Membrane Permeable-Phenotype (%),[9],0%
same,Population Mitochondria Different-Phenotype (%),[9],29%
same,Population Mitotic Cells (%),[9],72%
same,Population Normal (%),[9],97%
same,Population Pyknosed Nuclei (%),[9],6%
same,Population Tubulin-Different-Phenotype (%),[9],14%
same,Total Cell Count,[9],743
same,Population Apoptotic (%),[10],38%
same,Population Fragmented Nuclei (%),[10],9%
same,Population Healthy Nuclei (%),[10],81%
same,Population Hoechst High Intensity Objects (%),[10],4%
same,Population Mitochondria Different-Phenotype (%),[10],23%
same,Population Mitotic Cells (%),[10],61%
same,Population Normal (%),[10],95%
same,Population Pyknosed Nuclei (%),[10],8%
same,Population Tubulin-Different-Phenotype (%),[10],12%
same,Total Cell Count,[10],574
same,Population Apoptotic (%),[11],44%
same,Population Fragmented Nuclei (%),[11],13%
same,Population Healthy Nuclei (%),[11],75%
same,Population Hoechst High Intensity Objects (%),[11],3%
same,Population Membrane Permeable-Phenotype (%),[11],0%
same,Population Mitochondria Different-Phenotype (%),[11],63%
same,Population Mitotic Cells (%),[11],55%
same,Population Normal (%),[11],96%
same,Population Pyknosed Nuclei (%),[11],11%
same,Population Tubulin-Different-Phenotype (%),[11],46%
same,Total Cell Count,[11],713
same,Population Apoptotic (%),[12],56%
same,Population Fragmented Nuclei (%),[12],11%
same,Population Healthy Nuclei (%),[12],80%
same,Population Hoechst High Intensity Objects (%),[12],2%
same,Population Mitochondria Different-Phenotype (%),[12],51%
same,Population Mitotic Cells (%),[12],43%
same,Population Normal (%),[12],97%
same,Population Pyknosed Nuclei (%),[12],7%
same,Population Tubulin-Different-Phenotype (%),[12],25%
same,Total Cell Count,[12],669
